In ChEMBL document CHEMBL5303300, “EUbOPEN Chemogenomics Library - Multiplex” (2023):
Several values for one entry are separate records, joined by “and”; a condition that tells them apart may be missing. Equal values may be shown once.

Columns and labels:
Assay type in all cases: toxicity, cell-based
Fibroblast = experiment: Multiplex assay against human fibroblast; details: number of replicates 2
In short: (§1)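 Live cells were stained at seeding with Hoechst33342, BioTracker Green Microtubule Cytoskeleton Dye, MitoTracker Red and Annexin V Alexa Fluor 680. Following compound addition, they were imaged on a CQ1 microscope at 37°C and 5% CO2 and gated by CellPathfinder machine learning into Hoechst high-intensity objects or normal cells, with normal cells split into healthy, pyknosed or fragmented nuclei and pyknosed cells into mitotic or apoptotic. Tubulin, mitochondrial-mass and membrane-permeability phenotypes are per cents of healthy-nucleus cells.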

HEK-293T = experiment: Multiplex assay against HEK293T; details: human, number of replicates 2; in short: as §1
U2OS = experiment: Multiplex assay against U2OS; details: human, number of replicates 2; in short: as §1
[1] = 12 h, 1 µM, compound concentration 1 uM
[2] = 12 h, 10 µM, compound concentration 10 uM
[3] = 24 h, 1 µM, compound concentration 1 uM
[4] = 24 h, 10 µM, compound concentration 10 uM
[5] = 48 h, 1 µM, compound concentration 1 uM
[6] = 48 h, 10 µM, compound concentration 10 uM

## COc1c(OCCCN2CCOCC2)ccc2c1N=C(NC(=O)c1cnc(N)nc1)N1CCN=C21 [COPANLISIB]
Fibroblast; [1]
  Population Apoptotic (%): 39% and 50%
  Population Fragmented Nuclei (%): 8% and 10%
  Population Healthy Nuclei (%): 65% and 63%
  Population Hoechst High Intensity Objects (%): 0%
  Population Membrane Permeable-Phenotype (%): 1% and 7%
  Population Mitochondria Different-Phenotype (%): 0% and 3%
  Population Mitotic Cells (%): 60% and 50%
  Population Normal (%): 100%
  Population Pyknosed Nuclei (%): 26%
  Population Tubulin-Different-Phenotype (%): 1% and 7%
  Total Cell Count: 157 and 180
Fibroblast; [2]
  Population Apoptotic (%): 52% and 45%
  Population Fragmented Nuclei (%): 10% and 13%
  Population Healthy Nuclei (%): 77% and 74%
  Population Hoechst High Intensity Objects (%): 0%
  Population Membrane Permeable-Phenotype (%): 7% and 2%
  Population Mitochondria Different-Phenotype (%): 3% and 2%
  Population Mitotic Cells (%): 47% and 54%
  Population Normal (%): 100%
  Population Pyknosed Nuclei (%): 12% and 11%
  Total Cell Count: 149 and 188
Fibroblast; [3]
  Population Apoptotic (%): 48% and 57%
  Population Fragmented Nuclei (%): 14% and 8%
  Population Healthy Nuclei (%): 60% and 71%
  Population Hoechst High Intensity Objects (%): 0%
  Population Membrane Permeable-Phenotype (%): 2% and 5%
  Population Mitochondria Different-Phenotype (%): 1% and 2%
  Population Mitotic Cells (%): 51% and 42%
  Population Normal (%): 100%
  Population Pyknosed Nuclei (%): 25% and 20%
  Population Tubulin-Different-Phenotype (%): 2% and 5%
  Total Cell Count: 155 and 165
Fibroblast; [4]
  Population Apoptotic (%): 76% and 60%
  Population Fragmented Nuclei (%): 18% and 16%
  Population Healthy Nuclei (%): 63% and 72%
  Population Hoechst High Intensity Objects (%): 0%
  Population Membrane Permeable-Phenotype (%): 3% and 0%
  Population Mitochondria Different-Phenotype (%): 2% and 1%
  Population Mitotic Cells (%): 23% and 39%
  Population Normal (%): 100%
  Population Pyknosed Nuclei (%): 17% and 11%
  Population Tubulin-Different-Phenotype (%): 9% and 2%
  Total Cell Count: 174 and 209
Fibroblast; [5]
  Population Apoptotic (%): 73% and 57%
  Population Fragmented Nuclei (%): 7% and 14%
  Population Healthy Nuclei (%): 70% and 71%
  Population Hoechst High Intensity Objects (%): 0%
  Population Membrane Permeable-Phenotype (%): 6% and 10%
  Population Mitochondria Different-Phenotype (%): 0%
  Population Mitotic Cells (%): 26% and 42%
  Population Normal (%): 100%
  Population Pyknosed Nuclei (%): 21% and 14%
  Population Tubulin-Different-Phenotype (%): 2% and 3%
  Total Cell Count: 140 and 176
Fibroblast; [6]
  Population Apoptotic (%): 68% and 77%
  Population Fragmented Nuclei (%): 15% and 18%
  Population Healthy Nuclei (%): 70%
  Population Hoechst High Intensity Objects (%): 1% and 0%
  Population Membrane Permeable-Phenotype (%): 11% and 4%
  Population Mitochondria Different-Phenotype (%): 1% and 2%
  Population Mitotic Cells (%): 32% and 22%
  Population Normal (%): 98% and 100%
  Population Pyknosed Nuclei (%): 14% and 10%
  Total Cell Count: 176 and 205
HEK-293T; [1]
  Population Apoptotic (%): 66% and 65%
  Population Fragmented Nuclei (%): 7% and 3%
  Population Healthy Nuclei (%): 66% and 82%
  Population Hoechst High Intensity Objects (%): 14% and 12%
  Population Membrane Permeable-Phenotype (%): 2% and 1%
  Population Mitochondria Different-Phenotype (%): 43% and 39%
  Population Mitotic Cells (%): 33% and 34%
  Population Normal (%): 85% and 87%
  Population Pyknosed Nuclei (%): 25% and 13%
  Population Tubulin-Different-Phenotype (%): 57% and 58%
  Total Cell Count: 337 and 345
HEK-293T; [2]
  Population Apoptotic (%): 67% and 62%
  Population Fragmented Nuclei (%): 7% and 2%
  Population Healthy Nuclei (%): 74% and 83%
  Population Hoechst High Intensity Objects (%): 13% and 11%
  Population Membrane Permeable-Phenotype (%): 1% and 0%
  Population Mitochondria Different-Phenotype (%): 60% and 66%
  Population Mitotic Cells (%): 32% and 37%
  Population Normal (%): 86% and 88%
  Population Pyknosed Nuclei (%): 18% and 13%
  Population Tubulin-Different-Phenotype (%): 68% and 71%
  Total Cell Count: 237 and 220
HEK-293T; [3]
  Population Apoptotic (%): 76% and 67%
  Population Fragmented Nuclei (%): 5% and 3%
  Population Healthy Nuclei (%): 74% and 80%
  Population Hoechst High Intensity Objects (%): 16% and 20%
  Population Membrane Permeable-Phenotype (%): 1%
  Population Mitochondria Different-Phenotype (%): 35% and 33%
  Population Mitotic Cells (%): 23% and 32%
  Population Normal (%): 83% and 79%
  Population Pyknosed Nuclei (%): 20% and 15%
  Population Tubulin-Different-Phenotype (%): 56% and 60%
  Total Cell Count: 382 and 316
HEK-293T; [4]
  Population Apoptotic (%): 80% and 50%
  Population Fragmented Nuclei (%): 6% and 2%
  Population Healthy Nuclei (%): 76% and 82%
  Population Hoechst High Intensity Objects (%): 20% and 16%
  Population Membrane Permeable-Phenotype (%): 2% and 1%
  Population Mitochondria Different-Phenotype (%): 52% and 58%
  Population Mitotic Cells (%): 19% and 50%
  Population Normal (%): 79% and 83%
  Population Pyknosed Nuclei (%): 17% and 15%
  Population Tubulin-Different-Phenotype (%): 67% and 68%
  Total Cell Count: 229 and 189
HEK-293T; [5]
  Population Apoptotic (%): 62% and 63%
  Population Fragmented Nuclei (%): 9% and 12%
  Population Healthy Nuclei (%): 75% and 78%
  Population Hoechst High Intensity Objects (%): 20% and 26%
  Population Membrane Permeable-Phenotype (%): 1% and 3%
  Population Mitochondria Different-Phenotype (%): 16% and 6%
  Population Mitotic Cells (%): 37% and 36%
  Population Normal (%): 79% and 73%
  Population Pyknosed Nuclei (%): 15% and 8%
  Population Tubulin-Different-Phenotype (%): 70% and 43%
  Total Cell Count: 374 and 726
HEK-293T; [6]
  Population Apoptotic (%): 68% and 74%
  Population Fragmented Nuclei (%): 9% and 6%
  Population Healthy Nuclei (%): 66% and 76%
  Population Hoechst High Intensity Objects (%): 20% and 25%
  Population Membrane Permeable-Phenotype (%): 4% and 2%
  Population Mitochondria Different-Phenotype (%): 41% and 45%
  Population Mitotic Cells (%): 31% and 25%
  Population Normal (%): 79% and 74%
  Population Pyknosed Nuclei (%): 24% and 16%
  Population Tubulin-Different-Phenotype (%): 68% and 72%
  Total Cell Count: 262 and 245
U2OS; [1]
  Population Apoptotic (%): 100% and 76%
  Population Healthy Nuclei (%): 60% and 87%
  Population Hoechst High Intensity Objects (%): 0%
  Population Membrane Permeable-Phenotype (%): 0% and 2%
  Population Mitochondria Different-Phenotype (%): 0%
  Population Mitotic Cells (%): 0% and 23%
  Population Normal (%): 100%
  Population Pyknosed Nuclei (%): 4% and 7%
  Population Tubulin-Different-Phenotype (%): 93% and 90%
U2OS; [2]
  Population Apoptotic (%): 100% and 76%
  Population Healthy Nuclei (%): 32% and 80%
  Population Hoechst High Intensity Objects (%): 0%
  Population Mitochondria Different-Phenotype (%): 10% and 1%
  Population Mitotic Cells (%): 0% and 24%
  Population Normal (%): 100%
  Population Pyknosed Nuclei (%): 16% and 15%
  Population Tubulin-Different-Phenotype (%): 80%
U2OS; [3]
  Population Apoptotic (%): 100% and 70%
  Population Healthy Nuclei (%): 56% and 86%
  Population Hoechst High Intensity Objects (%): 0%
  Population Membrane Permeable-Phenotype (%): 0% and 2%
  Population Mitochondria Different-Phenotype (%): 0% and 1%
  Population Normal (%): 100%
  Population Pyknosed Nuclei (%): 8% and 10%
  Population Tubulin-Different-Phenotype (%): 100% and 89%
U2OS; [4]
  Population Apoptotic (%): 50% and 64%
  Population Hoechst High Intensity Objects (%): 2% and 0%
  Population Mitotic Cells (%): 50% and 35%
  Population Normal (%): 97% and 100%
  Population Pyknosed Nuclei (%): 22%
  Population Tubulin-Different-Phenotype (%): 75% and 84%
U2OS; [5]
  Population Apoptotic (%): 80% and 72%
  Population Healthy Nuclei (%): 41% and 88%
  Population Hoechst High Intensity Objects (%): 4% and 0%
  Population Membrane Permeable-Phenotype (%): 0% and 2%
  Population Mitochondria Different-Phenotype (%): 0% and 1%
  Population Mitotic Cells (%): 20% and 27%
  Population Normal (%): 96% and 99%
  Population Pyknosed Nuclei (%): 20% and 8%
  Population Tubulin-Different-Phenotype (%): 100% and 95%
U2OS; [6]
  Population Apoptotic (%): 92% and 79%
  Population Hoechst High Intensity Objects (%): 0% and 1%
  Population Mitochondria Different-Phenotype (%): 0% and 3%
  Population Mitotic Cells (%): 7% and 20%
  Population Normal (%): 100% and 98%
  Population Pyknosed Nuclei (%): 34% and 35%
